Columns and labels:
Assay type in all cases: functional
[1] = Growth inhibition of human SNB19 cells assessed as cell growth at 10 uM incubated for 48 hrs by sulforhodamine B assay relative to control; conditions: SNB-19, 48 h, read-out: Activity
Procedure, shortened: (§1)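 Run in the standard NCI 60-cell-line screen. Cells were exposed to drug for two days, and the read-out was sulforhodamine B staining. Compound was tested at a single final concentration of 10 µM in every line, and results are reported as growth percent.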

[2] = Growth inhibition of human SNB75 cells assessed as cell growth at 10 uM incubated for 48 hrs by sulforhodamine B assay relative to control; conditions: SNB-75, 48 h, read-out: Activity; procedure, shortened: as §1
Malme-3M = test: Growth inhibition of human MALME-3M cells assessed as cell growth at 10 uM incubated for 48 hrs by sulforhodamine B assay relative to control; conditions: read-out: Activity; procedure, shortened: as §1
M14 [3] = test: Growth inhibition of human M14 cells assessed as cell growth at 10 uM incubated for 48 hrs by sulforhodamine B assay relative to control; conditions: M14, 48 h, read-out: Activity; procedure, shortened: as §1
MDA-MB-435 = test: Growth inhibition of human MDA-MB-435 cells assessed as cell growth at 10 uM incubated for 48 hrs by sulforhodamine B assay relative to control; conditions: MDA-MB-435, 48 h, read-out: Activity; procedure, shortened: as §1
[4] = Growth inhibition of human OVCAR4 cells assessed as cell growth at 10 uM incubated for 48 hrs by sulforhodamine B assay relative to control; conditions: OVCAR-4, 48 h, read-out: Activity; procedure, shortened: as §1
[5] = Growth inhibition of human Caki1 cells assessed as cell growth at 10 uM incubated for 48 hrs by sulforhodamine B assay relative to control; conditions: CAKI-1, 48 h, read-out: Activity; procedure, shortened: as §1
[6] = Growth inhibition of human TK10 cells assessed as cell growth at 10 uM incubated for 48 hrs by sulforhodamine B assay relative to control; conditions: TK-10, 48 h, read-out: Activity
Procedure, shortened: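 NCI 60-cell line standard protocol, one-dose screen: single final concentration 10 µM, 2-day drug exposure, sulforhodamine B (SRB) endpoint; read-out is growth percent relative to untreated control.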

MDA-MB-231 [7] = test: Growth inhibition of human MDA-MB-231 cells assessed as cell growth at 10 uM incubated for 48 hrs by sulforhodamine B assay relative to control; conditions: MDA-MB-231, 48 h, read-out: Activity; procedure, shortened: as §1
[8] = Growth inhibition of human RPMI8226 cells incubated for 48 hrs by sulforhodamine B assay; conditions: RPMI-8226, 48 h
Procedure, shortened: (§2)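 NCI 60-cell-line panel, standard protocol. Cells exposed to compound for two days, growth read by sulforhodamine B staining. Tested at five 10-fold dilutions, top concentration 100 µM, to give dose-response curves.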

SR = test: Growth inhibition of human SR cells incubated for 48 hrs by sulforhodamine B assay
Procedure, shortened: (§3)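 Tested in the standard NCI 60-cell-line protocol with two-day drug exposure and a sulforhodamine B endpoint. Compounds were first screened at a single final concentration of 10 µM, reported as growth percent. They were then run as five 10-fold dilutions starting from a high concentration of 100 µM to give dose-response curves.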

NCI-H23 = test: Growth inhibition of human NCI-H23 cells incubated for 48 hrs by sulforhodamine B assay; conditions: NCI-H23, 48 h; procedure, shortened: as §2
[9] = Growth inhibition of human HCT116 cells incubated for 48 hrs by sulforhodamine B assay; conditions: HCT-116, 48 h; procedure, shortened: as §2
[10] = Growth inhibition of human HCT15 cells incubated for 48 hrs by sulforhodamine B assay; conditions: HCT-15, 48 h; procedure, shortened: as §2
[11] = Growth inhibition of human SW620 cells incubated for 48 hrs by sulforhodamine B assay; conditions: SW-620, 48 h; procedure, shortened: as §3
[12] = Growth inhibition of human SNB75 cells incubated for 48 hrs by sulforhodamine B assay; conditions: SNB-75, 48 h; procedure, shortened: as §3
U-251 = test: Growth inhibition of human U251 cells incubated for 48 hrs by sulforhodamine B assay; conditions: U-251, 48 h; procedure, shortened: as §3
M14 [13] = test: Growth inhibition of human M14 cells incubated for 48 hrs by sulforhodamine B assay; conditions: M14, 48 h; procedure, shortened: as §2
SK-MEL-2 = test: Growth inhibition of human SK-MEL-2 cells incubated for 48 hrs by sulforhodamine B assay; conditions: SK-MEL-2, 48 h; procedure, shortened: as §2
SK-MEL-28 = test: Growth inhibition of human SK-MEL-28 cells incubated for 48 hrs by sulforhodamine B assay; conditions: SK-MEL-28, 48 h; procedure, shortened: as §2
[14] = Growth inhibition of human UACC62 cells incubated for 48 hrs by sulforhodamine B assay; conditions: UACC-62, 48 h; procedure, shortened: as §3
[15] = Growth inhibition of human IGROV1 cells incubated for 48 hrs by sulforhodamine B assay; conditions: IGROV-1, 48 h; procedure, shortened: as §2
NCI/ADR-RES = test: Growth inhibition of human NCI/ADR-RES cells incubated for 48 hrs by sulforhodamine B assay; procedure, shortened: as §2
MDA-MB-231 [16] = test: Growth inhibition of human MDA-MB-231 cells incubated for 48 hrs by sulforhodamine B assay; conditions: MDA-MB-231, 48 h; procedure, shortened: as §2
MDA-MB-468 = test: Growth inhibition of human MDA-MB-468 cells incubated for 48 hrs by sulforhodamine B assay; conditions: MDA-MB-468, 48 h; procedure, shortened: as §2
K562 = test: Growth inhibition of human K562 cells incubated for 48 hrs by sulforhodamine B assay; conditions: K562, 48 h; procedure, shortened: as §2
[17] = Growth inhibition of human MOLT4 cells assessed as cell growth at 10 uM incubated for 48 hrs by sulforhodamine B assay relative to control; conditions: MOLT-4, 48 h, read-out: Activity; procedure, shortened: as §1
[18] = Growth inhibition of human RPMI8226 cells assessed as cell growth at 10 uM incubated for 48 hrs by sulforhodamine B assay relative to control; conditions: RPMI-8226, 48 h, read-out: Activity; procedure, shortened: as §1
NCI-H322M = test: Growth inhibition of human NCI-H322M cells assessed as cell growth at 10 uM incubated for 48 hrs by sulforhodamine B assay relative to control; conditions: read-out: Activity; procedure, shortened: as §1
[19] = read-out: pLC50 (the source's name) (converted)

CC(C)[C@@]12C[C@@H](NC(=O)CO)[C@@](C)(O1)[C@@H]1CC[C@@H](C)[C@H]1[C@@H]2OC(=O)c1ccc2ccccc2c1
growth at 10 µM [1]: 97.2%
growth at 10 µM [2]: 72.7%
growth at 10 µM (Malme-3M): 85.3%
growth at 10 µM (M14 [3]): 95.2%
growth at 10 µM (MDA-MB-435): 94%
growth at 10 µM [4]: 82.2%
growth at 10 µM [5]: 52.6%
growth at 10 µM [6]: 102%
growth at 10 µM (MDA-MB-231 [7]): 101%
GI50 [8]: 14.5 µM
CC50 [8, 19]: 85.1 µM
TGI ([8]; read-out: pTGI (converted)): 35.5 µM
GI50 (SR): 17.8 µM
LC50 (SR): 81.3 µM
TGI (SR; read-out: pTGI (converted)): 38 µM
GI50 (NCI-H23): 14.1 µM
LC50 (NCI-H23): 57.5 µM
TGI (NCI-H23; read-out: pTGI (converted)): 28.2 µM
GI50 [9]: 14.1 µM
LC50 [9]: 53.7 µM
TGI ([9]; read-out: pTGI (converted)): 27.5 µM
GI50 [10]: 16.6 µM
LC50 [10]: 61.7 µM
TGI ([10]; read-out: pTGI (converted)): 31.6 µM
GI50 [11]: 16.6 µM
LC50 (50% lethal concentration) [11]: 72.4 µM
TGI ([11]; read-out: pTGI (converted)): 34.7 µM
GI50 [12]: 13.2 µM
LC50 [12]: 56.2 µM
TGI ([12]; read-out: pTGI (converted)): 27.5 µM
GI50 (U-251): 16.2 µM
LC50 (concentration giving 50% net cell kill) (U-251): 56.2 µM
TGI (U-251; read-out: pTGI (converted)): 30.2 µM
GI50 (M14 [13]): 16.6 µM
LC50 (M14 [13]): 58.9 µM
TGI (M14 [13]; read-out: pTGI (converted)): 31.6 µM
GI50 (SK-MEL-2): 17 µM
LC50 (SK-MEL-2): 60.3 µM
TGI (SK-MEL-2; read-out: pTGI (converted)): 31.6 µM
GI50 (SK-MEL-28): 16.6 µM
LC50 (SK-MEL-28): 57.5 µM
TGI (SK-MEL-28; read-out: pTGI (converted)): 30.9 µM
GI50 [14]: 13.5 µM
LC50 (lethal concentration, 50% net cell kill) [14]: 55 µM
TGI ([14]; read-out: pTGI (converted)): 26.9 µM
GI50 [15]: 17.8 µM
CC50 [15, 19]: 61.7 µM
TGI ([15]; read-out: pTGI (converted)): 33.1 µM
GI50 (NCI/ADR-RES): 11 µM
LC50 (NCI/ADR-RES): 57.5 µM
TGI (NCI/ADR-RES; read-out: pTGI (converted)): 25.1 µM
GI50 (MDA-MB-231 [16]): 15.1 µM
CC50 (MDA-MB-231 [16]; [19]): 67.6 µM
TGI (MDA-MB-231 [16]; read-out: pTGI (converted)): 32.4 µM
GI50 (MDA-MB-468): 14.8 µM
CC50 (MDA-MB-468; [19]): 57.5 µM
TGI (MDA-MB-468; read-out: pTGI (converted)): 28.8 µM
GI50 (K562): 19.5 µM
CC50 (K562; [19]): 95.5 µM
TGI (K562; read-out: pTGI (converted)): 42.7 µM
growth at 10 µM [17]: 74.9%
growth at 10 µM [18]: 67.6%
growth at 10 µM (NCI-H322M): 89.5%

Source: ChEMBL document CHEMBL3804761, “Synthesis of a stable and orally bioavailable englerin analogue” (Bioorg Med Chem Lett, 2016)
